Assay results published in PMC10613959 (Toxicological Sciences, 2023).
Like-named read-outs stand apart in the source and are kept apart here.

Key:
[1] = Blood partitioning assay for Rbp; type: in vitro ADME; conditions: both, human
How it was run: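 Fresh pooled mixed-gender human whole blood (lithium heparin) and reference plasma centrifuged from the same blood were each incubated with 5 µM test compound at 37°C, n = 3. Reactions were stopped at 0 and 60 min. Rbp was derived by LC-MS/MS from test compound concentration in control plasma versus whole-blood supernatant. Chlorthalidone 5 µM served as positive control.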

[2] = Cross filtration; type: in vitro ADME; conditions: both, human, pooled human plasma
How it was run: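 Modified cross-ultrafiltration: 10 µM test compound in pooled mixed-gender human plasma, 60 min at 37°C, n = 3, then ultrafiltered beside blank plasma. Each retentate was mixed into the partner filtrate and the regenerated samples analysed by LC-MS/MS. Warfarin 10 µM was positive control. Stability was checked at 60 min against non-incubated control. Recovery-corrected mean PPB from filtrate; Fup = 100 − PPB.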

[3] = Metabolic stability in primary human hepatocytes in suspension; type: in vitro ADME; conditions: human, cryopreserved human hepatocytes in suspension (5 donor pool)
How it was run: (§1)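 Cryopreserved human hepatocytes (5-donor pool, 0.8 × 10^6 cells/ml) in Williams E medium (25 mM HEPES, 2 mM L-glutamine) were incubated with test compound at 0.1, 1 and 10 µM, 37°C, n = 3. Sampled at 0, 15, 60, 90, 180 and 240 min; solvent ≤0.5% DMSO or 1% ACN. Heat-inactivated hepatocytes were the negative control. Parent loss was measured by LC-MS. CLint = −k·V (k, slope of log concentration vs time; V, incubation volume/cell number).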

[4] = system: human hepatocytes; test: as above; type: in vitro ADME
How it was run: as §1

[5] = Skin absorption parameters; set-up: species or system human; conditions: Fitted
How it was run: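 A skin model in GastroPlus TCAT started from in silico predicted values for the vehicle, stratum corneum, epidermis and dermis. Its diffusivities and partition coefficients were fitted to skin penetration data: receptor-fluid time course where available, plus skin wash and layer distribution. Parameters were adjusted to minimise model–data difference and then used in the human dermal model. Vehicle/water partitioning is formulation-specific.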

[6] = Scaling of in vitro CLint to in vivo CLint and CLliver; set-up: species or system human; conditions: scaled from the mean in vitro CLint
How it was run: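 Mean in vitro hepatocyte CLint was scaled to in vivo CLint (l/h) using a scaling factor: million cells per gram of liver × grams of liver weight. In vivo CLint was then converted to hepatic clearance with two variations of the well-stirred liver model.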

[7] = PBK population simulation of plasma concentrations; set-up: species or system human
How it was run: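 GastroPlus population simulations reproduced the clinical designs. Lotion or non-aerosol spray, 2 mg/cm2 over 75% body surface, once at 0 h on day 1 and 4 times daily at 2-h intervals on days 2–4 (mixed multiple-dose profile). Alternatively, a 4% formulation over 90% body surface, about 22 mg/kg bw, in 3 male and 3 female subjects. Simulated-mean/observed-mean ratios for Cmax and AUC0−t; 10th–90th percentiles generated.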

[8] = pig skin, 24 h, skin surface washed at 8 h; mean; ref Sasson et al. (2009); cited from earlier work
[9] = human plasma, dermal, ref Schauer et al., 2006, cited from earlier work

Cc1ccc(/C=C2/C(=O)C3(C)CCC2C3(C)C)cc1 (stereo not shown) [4-MBC, 4-methylbenzylidene camphor]
blood plasma ratio at 60 min, 5 µM [1]: 0.88
fraction unbound at 60 min, 10 µM [2]: 0.0004
hepatocyte CLint [3]: 30 µL/min/1e6 cells
hepatocyte CLint at 0.1 µM [3]: 34 µL/min/1e6 cells
hepatocyte CLint at 1 µM [3]: 32.2 µL/min/1e6 cells
hepatocyte CLint at 10 µM [3]: 23.8 µL/min/1e6 cells
depletion in suspension hepatocytes ([4]; human suspension hepatocytes, compared with Naloxone): medium to fast depletion
Dermis diffusivity [5]: 3.0E−08 cm^2/s
Dermis/water partition coefficient [5]: 2.0E+00
Epidermis/water partition coefficient [5]: 1.0E+02
Stratum corneum diffusivity [5]: 6.1E−11 cm^2/s
Stratum corneum/water partition coefficient [5]: 1.0E+03
Vehicle diffusivity [5]: 7.8E−06 cm^2/s
Vehicle/water partition coefficient ([5]; vehicle/formulation specific): 4.0E+04
In vivo CLint scaled [6]: 216 l/h/kg liver
AUC0 − t Fold Difference (Simulated Mean/Observed Mean) ([7]; Female): 0.8
Cmax Fold Difference (Simulated Mean/Observed Mean) ([7]; Female): 0.9
AUC0 − t Fold Difference (Simulated Mean/Observed Mean) ([7]; Male): 0.6
Cmax Fold Difference (Simulated Mean/Observed Mean) ([7]; Male): 0.6
Dermal delivery (Epidermis + dermis + receptor fluid), 4-MBC [8]: 3.17%
Epidermis + Dermis, distribution of 4-MBC [8]: 2.9%
Receptor fluid, distribution of 4-MBC [8]: 0.25%
Skin excess, distribution of 4-MBC [8]: 4.5%
Total recovery, 4-MBC [8]: 87.8%
Total strips (1–40), distribution of 4-MBC [8]: 80.1%
Observed AUC0 − t, Geometric mean ([9]; Female): 485.6 ng·h/mL
Observed Cmax, Range ([9]; Female): 19.8 to 31.2 ng/mL
Observed AUC0 − t, Geometric mean ([9]; Male): 987.9 ng·h/mL
Observed Cmax, Range ([9]; Male): 19.8 to 83.9 ng/mL

C=CCN1CC[C@]23c4c5ccc(O)c4O[C@H]2C(=O)CC[C@@]3(O)[C@H]1C5 [Naloxone, reference compound]
hepatocyte CLint [3]: 16.4 ± 1.6 µL/min/1e6 cells
remaining after 240 min ([4]; positive control, human hepatocytes in suspension, 240 min): 4.8 ± 1.9%
